Source: ChEMBL document CHEMBL3046000, “Design and synthesis of 1-(benzothiazol-5-yl)-1H-1,2,4-triazol-5-ones as protoporphyrinogen oxidase inhibitors” (Bioorg Med Chem, 2013)

Assays:
[1] = Phytotoxicity against 4-leaf stage Glycine max (soybean) plants assessed as plant growth inhibition at 75 g ai/ha applied through spraying measured 30 days after compound treatment under greenhouse conditions; format: organism-based; conditions: in vivo, read-out: GI
[2] = system: Chenopodium album; experiment: Post-emergence herbicidal activity against Chenopodium album seedlings assessed as plant growth inhibition at 150 g ai/ha measured 15 days after compound treatment under greenhouse conditions; format: functional; conditions: 360 h, read-out: GI
[3] = system: Veronica polita; experiment: Post-emergence herbicidal activity against Veronica polita assessed as plant growth inhibition at 75 g ai/ha; format: functional; conditions: read-out: GI
Summary of the method: (§1)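 Compounds formulated as 100 g/L emulsifiable concentrates in DMF with Tween-80 as emulsifier, then diluted with water. Sprayed post-emergence onto pot-grown plants in a greenhouse, with broadleaf weeds at the 2-leaf stage and grasses at the 1-leaf stage. Clay soil with 1.6% organic matter and CEC 12.1 […]; relative humidity about 50%. Rate (g ai/ha) = active ingredient ÷ pot surface area. Untreated and DMF + Tween-80 solvent controls.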

[4] = system: Senna tora; experiment: Post-emergence herbicidal activity against Senna tora assessed as plant growth inhibition at 75 g ai/ha; format: functional; conditions: read-out: GI; summary of the method: as §1
[5] = Phytotoxicity against four-leaf stage Zea mays cv. Anjou (maize) plants assessed as plant growth inhibition at 150 g ai/ha applied through spraying measured 30 days after compound treatment under greenhouse conditions; format: organism-based; conditions: in vivo, read-out: GI
[6] = Phytotoxicity against 4-leaf stage Glycine max (soybean) plants assessed as plant growth inhibition at 150 g ai/ha applied through spraying measured 30 days after compound treatment under greenhouse conditions; format: organism-based; conditions: in vivo, read-out: GI
[7] = system: Echinochloa crus-galli; experiment: Post emergence herbicidal activity against Echinochloa crus-galli (barnyard grass) seedlings assessed as plant growth inhibition at 75 g ai/ha measured 15 days after compound treatment under greenhouse conditions; format: functional; conditions: 360 h, read-out: GI
[8] = Phytotoxicity against 4-leaf stage Triticum aestivum (wheat) plants assessed as plant growth inhibition at 150 g ai/ha applied through spraying measured 30 days after compound treatment under greenhouse conditions; format: organism-based; conditions: in vivo, read-out: GI
[9] = system: Ammannia baccifera; experiment: Post-emergence herbicidal activity against Ammannia baccifera assessed as plant growth inhibition at 75 g ai/ha; format: functional; conditions: read-out: GI; summary of the method: as §1
[10] = system: Commelina communis; experiment: Post-emergence herbicidal activity against Commelina communis (Asiatic dayflower) assessed as plant growth inhibition at 75 g ai/ha; format: functional; conditions: read-out: GI; summary of the method: as §1
[11] = system: Amaranthus spinosus; experiment: Post-emergence herbicidal activity against Amaranthus spinosus assessed as plant growth inhibition at 75 g ai/ha; format: functional; conditions: read-out: GI; summary of the method: as §1
[12] = Phytotoxicity against four-leaf stage Oryza sativa (rice) plants assessed as plant growth inhibition at 150 g ai/ha applied through spraying measured 30 days after compound treatment under greenhouse conditions; format: organism-based; conditions: in vivo, read-out: GI
[13] = system: Setaria faberi; experiment: Post-emergence herbicidal activity against Setaria faberi (Giant Foxtail) seedlings assessed as plant growth inhibition at 37.5 g ai/ha measured 15 days after compound treatment under greenhouse conditions; format: functional; conditions: 360 h, read-out: GI
[14] = system: Digitaria sanguinalis; experiment: Post-emergence herbicidal activity against Digitaria sanguinalis (hairy crabgrass) seedlings assessed as plant growth inhibition at 75 g ai/ha measured 15 days after compound treatment under greenhouse conditions; format: functional; conditions: 360 h, read-out: GI
[15] = system: Echinochloa crus-galli; experiment: Post emergence herbicidal activity against Echinochloa crus-galli (barnyard grass) seedlings assessed as plant growth inhibition at 37.5 g ai/ha measured 15 days after compound treatment under greenhouse conditions; format: functional; conditions: 360 h, read-out: GI
[16] = system: Setaria faberi; experiment: Post-emergence herbicidal activity against Setaria faberi (Giant Foxtail) seedlings assessed as plant growth inhibition at 150 g ai/ha measured 15 days after compound treatment under greenhouse conditions; format: functional; conditions: 360 h, read-out: GI
[17] = system: Myosoton aquaticum; experiment: Post-emergence herbicidal activity against Myosoton aquaticum assessed as plant growth inhibition at 75 g ai/ha; format: functional; conditions: read-out: GI; summary of the method: as §1
[18] = molecular target: T1, Protoporphyrinogen oxidase, chloroplastic (Nicotiana tabacum, UniProt O24163); experiment: Inhibition of Nicotiana tabacum (tobacco) recombinant PPO assessed as protoporphyrin IX formation at room temperature by fluorimetric assay
T1 sequence (O24163 whole entry): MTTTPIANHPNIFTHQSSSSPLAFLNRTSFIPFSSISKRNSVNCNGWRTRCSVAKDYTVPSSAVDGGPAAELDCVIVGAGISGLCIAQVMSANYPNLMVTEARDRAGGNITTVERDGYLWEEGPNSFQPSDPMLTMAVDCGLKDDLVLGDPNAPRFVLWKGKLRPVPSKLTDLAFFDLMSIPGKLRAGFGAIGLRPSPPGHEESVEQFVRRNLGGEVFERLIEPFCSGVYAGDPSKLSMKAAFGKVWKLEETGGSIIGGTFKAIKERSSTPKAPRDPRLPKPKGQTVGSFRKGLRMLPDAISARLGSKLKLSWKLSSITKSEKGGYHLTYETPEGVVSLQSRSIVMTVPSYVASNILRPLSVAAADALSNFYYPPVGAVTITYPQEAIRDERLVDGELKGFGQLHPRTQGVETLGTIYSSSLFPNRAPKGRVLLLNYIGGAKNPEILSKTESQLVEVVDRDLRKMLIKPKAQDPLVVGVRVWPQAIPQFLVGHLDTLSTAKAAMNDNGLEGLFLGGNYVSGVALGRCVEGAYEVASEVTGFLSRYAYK

[19] = system: Amaranthus retroflexus; experiment: Post emergence herbicidal activity against Amaranthus retroflexus seedlings assessed as plant growth inhibition at 75 g ai/ha measured 15 days after compound treatment under greenhouse conditions; format: functional; conditions: 360 h, read-out: GI
[20] = system: Cerastium arvense; experiment: Post-emergence herbicidal activity against Cerastium arvense assessed as plant growth inhibition at 75 g ai/ha; format: functional; conditions: read-out: GI; summary of the method: as §1
[21] = system: Brassica juncea; experiment: Post-emergence herbicidal activity against Brassica juncea seedlings assessed as plant growth inhibition at 150 g ai/ha measured 15 days after compound treatment under greenhouse conditions; format: functional; conditions: 360 h, read-out: GI
[22] = system: Eleusine indica; experiment: Post-emergence herbicidal activity against Eleusine indica assessed as plant growth inhibition at 75 g ai/ha; format: functional; conditions: read-out: GI; summary of the method: as §1
[23] = system: Boehmeria nivea; experiment: Post-emergence herbicidal activity against Boehmeria nivea assessed as plant growth inhibition at 75 g ai/ha; format: functional; conditions: read-out: GI; summary of the method: as §1
[24] = system: Polygonum humifusum; experiment: Post-emergence herbicidal activity against Polygonum humifusum assessed as plant growth inhibition at 75 g ai/ha; format: functional; conditions: read-out: GI; summary of the method: as §1
[25] = system: Echinochloa crus-galli; experiment: Post emergence herbicidal activity against Echinochloa crus-galli (barnyard grass) seedlings assessed as plant growth inhibition at 150 g ai/ha measured 15 days after compound treatment under greenhouse conditions; format: functional; conditions: 360 h, read-out: GI
[26] = Phytotoxicity against four-leaf stage Brassica napus (oilseed rape) plants assessed as plant growth inhibition at 150 g ai/ha applied through spraying measured 30 days after compound treatment under greenhouse conditions; format: organism-based; conditions: in vivo, read-out: GI
[27] = system: Symphyotrichum subulatum; experiment: Post-emergence herbicidal activity against Symphyotrichum subulatum assessed as plant growth inhibition at 75 g ai/ha; format: functional; conditions: read-out: GI; summary of the method: as §1
[28] = system: Phytolacca acinosa; experiment: Post-emergence herbicidal activity against Raddix phytolaccae assessed as plant growth inhibition at 75 g ai/ha; format: functional; conditions: read-out: GI; summary of the method: as §1
[29] = system: Chenopodium album; experiment: Post-emergence herbicidal activity against Chenopodium album seedlings assessed as plant growth inhibition at 37.5 g ai/ha measured 15 days after compound treatment under greenhouse conditions; format: functional; conditions: 360 h, read-out: GI
[30] = system: Solanum nigrum; experiment: Post-emergence herbicidal activity against Solanum nigrum (black nightshade) assessed as plant growth inhibition at 75 g ai/ha; format: functional; conditions: read-out: GI; summary of the method: as §1
[31] = system: Alkekengi officinarum; experiment: Post-emergence herbicidal activity against Physalis alkekengi assessed as plant growth inhibition at 75 g ai/ha; format: functional; conditions: read-out: GI; summary of the method: as §1
[32] = system: Capsella bursa-pastoris; experiment: Post-emergence herbicidal activity against Capsella bursa-pastoris assessed as plant growth inhibition at 75 g ai/ha; format: functional; conditions: read-out: GI; summary of the method: as §1
[33] = system: Ludwigia prostrata; experiment: Post-emergence herbicidal activity against Ludwigia prostrata assessed as plant growth inhibition at 75 g ai/ha; format: functional; conditions: read-out: GI; summary of the method: as §1
[34] = system: Setaria faberi; experiment: Post-emergence herbicidal activity against Setaria faberi (Giant Foxtail) seedlings assessed as plant growth inhibition at 75 g ai/ha measured 15 days after compound treatment under greenhouse conditions; format: functional; conditions: 360 h, read-out: GI
[35] = system: Amaranthus retroflexus; experiment: Post emergence herbicidal activity against Amaranthus retroflexus seedlings assessed as plant growth inhibition at 37.5 g ai/ha measured 15 days after compound treatment under greenhouse conditions; format: functional; conditions: 360 h, read-out: GI
[36] = system: Amaranthus retroflexus; experiment: Post emergence herbicidal activity against Amaranthus retroflexus seedlings assessed as plant growth inhibition at 150 g ai/ha measured 15 days after compound treatment under greenhouse conditions; format: functional; conditions: 360 h, read-out: GI
[37] = Phytotoxicity against four-leaf stage Gossypium hirsutum (cotton) plants assessed as plant growth inhibition at 150 g ai/ha applied through spraying measured 30 days after compound treatment under greenhouse conditions; format: organism-based; conditions: in vivo, read-out: GI
[38] = system: Brassica juncea; experiment: Post-emergence herbicidal activity against Brassica juncea seedlings assessed as plant growth inhibition at 75 g ai/ha measured 15 days after compound treatment under greenhouse conditions; format: functional; conditions: 360 h, read-out: GI
[39] = system: Chenopodium album; experiment: Post-emergence herbicidal activity against Chenopodium album seedlings assessed as plant growth inhibition at 75 g ai/ha measured 15 days after compound treatment under greenhouse conditions; format: functional; conditions: 360 h, read-out: GI
[40] = system: Digitaria sanguinalis; experiment: Post-emergence herbicidal activity against Digitaria sanguinalis (hairy crabgrass) seedlings assessed as plant growth inhibition at 37.5 g ai/ha measured 15 days after compound treatment under greenhouse conditions; format: functional; conditions: 360 h, read-out: GI
[41] = system: Sonchus asper; experiment: Post-emergence herbicidal activity against Sonchus asper assessed as plant growth inhibition at 75 g ai/ha; format: functional; conditions: read-out: GI; summary of the method: as §1
[42] = system: Brassica juncea; experiment: Post-emergence herbicidal activity against Brassica juncea seedlings assessed as plant growth inhibition at 37.5 g ai/ha measured 15 days after compound treatment under greenhouse conditions; format: functional; conditions: 360 h, read-out: GI
[43] = system: Digitaria sanguinalis; experiment: Post-emergence herbicidal activity against Digitaria sanguinalis (hairy crabgrass) seedlings assessed as plant growth inhibition at 150 g ai/ha measured 15 days after compound treatment under greenhouse conditions; format: functional; conditions: 360 h, read-out: GI

SMILES: Cc1nn(-c2cc(NS(C)(=O)=O)c(Cl)cc2Cl)c(=O)n1C(F)F [SULFENTRAZONE]
- inhibition at 720 h [1]: 10%
- inhibition of growth at 150 g/ha [2]: ≥ 90%
- inhibition of growth at 75 g/ha [3]: 100%
- inhibition of growth at 75 g/ha [4]: > 90%
- inhibition at 720 h [5]: 70%
- inhibition at 720 h [6]: 20%
- inhibition of growth at 75 g/ha [7]: ≥ 90%
- inhibition at 720 h [8]: 20%
- inhibition of growth at 75 g/ha [9]: 100%
- inhibition of growth at 75 g/ha [10]: 100%
- inhibition of growth at 75 g/ha [11]: 100%
- inhibition at 720 h [12]: 70%
- inhibition of growth at 37.5 g/ha [13]: 60%
- inhibition of growth at 75 g/ha [14]: 50%
- inhibition of growth at 37.5 g/ha [15]: 80%
- inhibition of growth at 150 g/ha [16]: ≥ 90%
- inhibition of growth at 75 g/ha [17]: > 90%
- Ki [18]: 0.03 µM
- inhibition of growth at 75 g/ha [19]: ≥ 90%
- inhibition of growth at 75 g/ha [20]: > 90%
- inhibition of growth at 150 g/ha [21]: ≥ 90%
- inhibition of growth at 75 g/ha [22]: 100%
- inhibition of growth at 75 g/ha [23]: 100%
- inhibition of growth at 75 g/ha [24]: 100%
- inhibition of growth at 150 g/ha [25]: ≥ 90%
- inhibition at 720 h [26]: 100%
- inhibition of growth at 75 g/ha [27]: 100%
- inhibition of growth at 75 g/ha [28]: 100%
- inhibition of growth at 37.5 g/ha [29]: 60%
- inhibition of growth at 75 g/ha [30]: 100%
- inhibition of growth at 75 g/ha [31]: 100%
- inhibition of growth at 75 g/ha [32]: 100%
- inhibition of growth at 75 g/ha [33]: 100%
- inhibition of growth at 75 g/ha [34]: 80%
- inhibition of growth at 37.5 g/ha [35]: 80%
- inhibition of growth at 150 g/ha [36]: ≥ 90%
- inhibition at 720 h [37]: 100%
- inhibition of growth at 75 g/ha [38]: ≥ 90%
- inhibition of growth at 75 g/ha [39]: ≥ 90%
- inhibition of growth at 37.5 g/ha [40]: < 50%
- inhibition of growth at 75 g/ha [41]: 100%
- inhibition of growth at 37.5 g/ha [42]: 80%
- inhibition of growth at 150 g/ha [43]: 60%
